Rows were chosen to be rich in hits. Some 2.3% of all compounds tested hit in one or more screens of this group.
TAAR1 ag – agonists of human TAAR1. 360,000 compounds, 0.99% hits. CHO RD-HGA16 TAAR1, Fluo-8 calcium fluorescence; vehicle wells 0%, saturating PEA agonist 100%. Q96RJ0. activation, % at 3 µM;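 active means activation above the mean activation of all test compounds in the run plus 3 SD, cut at about 38% in these data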
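test system = CHO RD-HGA16 cells carrying human TAAR1 plus Gα16 | schedule = 17-24 h seeding, 75 min 37 °C dye, 30 min RT | compound dosing = 3 µM single concentration | control set = DMSO and PEA EC100 | replicates = n 1 | signal = Fluo-8 fluorescence, 5 s baseline then 140 s kinetic read | measure = percent activation vs PEA EC100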
TAAR1 antag – human TAAR1 antagonism. Q96RJ0. CHO RD-HGA16 TAAR1, Fluo-8 calcium fluorescence, antagonist. inhibition, % at 3 µM. 360,000 compounds, 1.5% hits;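 active means inhibition above a per-plate cutoff, the mean inhibition of test compounds on that plate plus 3 SD, cut at about 49% in these data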;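 further: 0% = DMSO plus EC80 beta-PEA response and 100% = DMSO alone without agonist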
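System: CHO RD-HGA16 cells bearing hTAAR1. Reagent: EC80 β-phenethylamine stimulus. Schedule: seeding 17-24 h prior, 75-min 37 °C, 30-min RT dye loading. Signal: Fluo-8 intracellular calcium dye fluorescence, real-time kinetic reads. Read-out: % inhibition from peak post-agonist over basal fluorescence ratio. Benchmarks: vehicle wells and EC80 agonist wells. Replicates: n of 1.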
OXTR ag – activates the human oxytocin receptor; P30559; CHO-OTR cells, Fluo-8 calcium fluorescence; normalized: DMSO 0%, oxytocin 100%; activation, % at 3 µM; 320,000 compounds, 0.32% hits;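 active means activation above the mean of all tested compounds plus 3 SD, cutoff set per screening run, cut at about 20% in these data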;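 further: peak over basal fluorescence ratio from a 100 s FLIPR kinetic read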
OXTR potentiator – potentiates the human oxytocin receptor response | activation, % at 3 µM | P30559 | CHO-OTR cells, Fluo-8 calcium fluorescence, potentiator mode; 0% = oxytocin EC15, 100% = EC100 | 320,000 compounds, 0.061% hits;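 active means activation above that plate's cutoff, the mean activation of tested compounds plus 3 SD, cut at about 6.6% in these data, passing the limit was not always enough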;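 further: 100% uses oxytocin at 75 nM as the full agonist control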
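Replication – single well per compound, singlicate · Assay system – CHO cell line stably expressing human OTR · Timing – 6 min pre-incubation, 100 s read · Measure – normalized max/min fluorescence ratio, % activation · Doses – 3.0 µM, one dose · Detection – Fluo-8 calcium dye fluorescence · Probe or stimulus – oxytocin near EC15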
V1aR counter – counter-screen for oxytocin receptor agonists: human V1a receptor agonists. P37288. CHO-V1R cells, Fluo-8 calcium fluorescence, agonist mode; 0% DMSO, 100% 3 nM vasopressin. activation, % at 3 µM. 320,000 compounds, 0.25% hits. AID 2797;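 active means activation above the mean activation of all tested compounds plus 3 SD, per screening run, cut at about 20% in these data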;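 further: signal is peak over basal fluorescence ratio across a 100 second FLIPR read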
Target sequence (P37288 whole entry, looked up): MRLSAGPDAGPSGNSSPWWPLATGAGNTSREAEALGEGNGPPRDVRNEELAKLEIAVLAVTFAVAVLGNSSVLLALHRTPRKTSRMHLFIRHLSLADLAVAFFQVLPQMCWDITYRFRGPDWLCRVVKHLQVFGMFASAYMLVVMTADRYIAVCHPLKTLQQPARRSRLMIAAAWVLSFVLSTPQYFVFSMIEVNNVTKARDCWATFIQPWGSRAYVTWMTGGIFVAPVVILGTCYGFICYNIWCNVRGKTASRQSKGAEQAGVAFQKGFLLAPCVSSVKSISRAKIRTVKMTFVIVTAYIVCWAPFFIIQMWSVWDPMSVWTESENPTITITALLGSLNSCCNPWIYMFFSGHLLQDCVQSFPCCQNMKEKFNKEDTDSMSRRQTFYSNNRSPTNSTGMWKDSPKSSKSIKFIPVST
TAAR1 ag confirm – human TAAR1 agonism, confirmed; shares compounds with TAAR1 ag; CHO RD-HGA16 TAAR1, Fluo-8 calcium fluorescence; scaled: DMSO 0%, maximal phenethylamine 100%; activation, % at 3 µM; 2,400 compounds, 82% hits; AID 651783;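 active means activation above a cutoff set at the run's mean compound activation plus 3 SD, cut at about 39% in these data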
Ga16 nonsel ag – nonselective agonism, TAAR1 counter-screen; shares compounds with TAAR1 ag; CHO-Ga16 parental, Fluo-8 calcium fluorescence; normalized to maximal ATP response, DMSO zero; activation, % at 3 µM; 2,400 compounds, 50% hits;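 active means activation above the run cutoff, the mean activation over all tested wells plus 3 SD, cut at about 12% in these data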;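 further: 0% = DMSO wells and 100% = maximal ATP response on the peak over basal ratio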
TAAR1 desens – human TAAR1 agonist that also desensitizes the receptor; 2,400 compounds, 46% hits; CHO RD-HGA16 hTAAR1, Fluo-8 calcium, beta-PEA response inhibition; inhibition, % at 3 µM; shares compounds with TAAR1 ag;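 active means inhibition above the run cutoff, the mean inhibition of all test compounds plus 3 SD, cut at about 49% in these data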;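 further: beta-PEA stimulus applied at its EC80; loss of beta-PEA calcium signal after compound pretreatment read as receptor desensitization; 0% = DMSO with beta-PEA at EC80 and 100% = DMSO alone without agonist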
Ga16 nonsel ant – nonselective Ga16 antagonist in TAAR1 agonist counter-screen | inhibition, % at 3 µM | shares compounds with TAAR1 ag | CHO-Ga16 ATP-induced calcium, Fluo-8 fluorescence | 2,400 compounds, 39% hits | AID 651952;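 active means inhibition above the plate's mean compound inhibition plus 3 SD, computed per plate, cut at about 22% in these data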;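 further: 0% = EC80 ATP with DMSO and 100% = DMSO wells without ATP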
* hit, by the source's call; . = no result shown.

SMILES	TAAR1 ag	TAAR1 antag	OXTR ag	OXTR potentiator	V1aR counter	TAAR1 ag confirm	Ga16 nonsel ag	TAAR1 desens	Ga16 nonsel ant
Cc1ccc(C(=O)Nc2ccc3c(c2)C(=O)N(CC2CCCO2)C3=O)cc1 (centres undefined)	3	-12	1	-8	3	.	.	.	.
CSc1ccc(CN(C)C(=O)c2cccc(S(=O)(=O)N3CCN(Cc4ccccc4)CC3)c2)cc1	4	19	7	-16	8	.	.	.	.
CCCC[C@@H]1CNCCN1CCc1cccc2ccccc12	66*	75*	4	-2	2	70*	6	87*	17
O=C(O)c1ccc(NC2(C(=O)O)CCCC2)cc1	3	-17	.	.	.	.	.	.	.
N=c1c2c(-c3ccccc3)c(-c3ccccc3)n(Cc3ccccc3)c2ncn1CCO	59*	-15	3	-17	12	49*	20*	15	12
Cc1cc(C)c(NC(=O)CSc2ccc3nnc(CCNC(=O)c4ccccc4)n3n2)c(C)c1	3	9	-2	-2	-1	.	.	.	.
NC(=O)C1CC(=O)N(c2ccc(OCc3c(Cl)cccc3Cl)cc2)C1 (centres undefined)	44*	-4	1	-12	3	24	15*	15	20
CN(CCc1ccccc1)C(C(=O)c1ccc2c(c1)OCO2)c1nnnn1-c1ccccc1NC(=O)OC(C)(C)C (centres undefined)	86*	78*	.	.	.	85*	1	82*	8
COc1cccc(-c2c(C(=O)N/N=C(\C)c3cccs3)nnn2-c2nonc2N)c1	140*	87*	44*	-7	60*	115*	84*	78*	28*
CC1(c2ccc(Cl)cc2)NC(=O)N(CC(=O)N2CCc3ccccc32)C1=O (centres undefined)	97*	73*	40*	-13	28*	114*	74*	77*	55*
O=C(COC(=O)c1ccccc1NC(=O)c1ccco1)NC1CCCCC1	0	18	-1	-15	0	.	.	.	.
COc1ccc(-c2nn(-c3ccccc3)cc2/C=N/NC(=O)c2ccc3c(c2)OCO3)cc1	.	.	-1	-10	1	.	.	.	.
Cc1c(C(=O)OCC(=O)N(C)C2CCS(=O)(=O)C2)oc2ccc(Br)cc12 (centres undefined)	2	-16	0	-1	1	.	.	.	.
NS(=O)(=O)c1ccc(CCNC(=O)c2cc(-c3ccccc3)nc3ccccc23)cc1	7	45	0	-2	-1	.	.	.	.
Cc1cc(C)nc(/N=C(\N)Nc2cccc(OCc3ccccc3)c2)n1	124*	107*	46*	-10	50*	112*	83*	106*	90*
O=C(Nc1ccc(OCc2ccccc2)cc1)c1ccccc1	1	-3	0	-5	-1	.	.	.	.
O=C(CCN1CCCC1Cc1ccccc1)c1ccc2c(c1)OCCO2 (centres undefined)	87*	73*	0	-8	2	101*	3	85*	8
Cc1ccsc1/C=N/NC(=O)Cn1cnc2ccccc21	56*	29	3	-10	5	61*	2	45	12
c1ccc(CCNc2c3c(nc4ncnn24)CCC3)cc1	62*	9	7	-12	5	90*	7	38	6
COc1ccc(-c2nc3cc(C)ccn3c2NC(=O)c2ccccc2OC)cc1	10	37	-1	4	6	.	.	.	.
CCCc1cnc(Nc2nc(C(N)Cc3ccc(OC)cc3)cs2)nc1 (centres undefined)	48*	16	.	.	.	47*	18*	10	13

Compound activity: PubChem BioAssay, The Scripps Research Institute Molecular Screening Center
